# Compound activity (PubChem BioAssay)
# Most compounds without a hit are left out; they make up all but 9.4% or so of the library.
# Beta apoptosis: beta cell apoptosis inhibition; INS-1E cytokine-induced death, ATP luminescence, 48 h; percent of positive-control rescue, neutral wells zero; protection from apoptosis, % (no concentration beside the values); 0.8% of 300,000 active; AID 435005;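 active = Every replicate reaches about 75%, or at least half do and their mean reaches it too, limit read from the data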;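 also: higher means more ATP so stronger rescue from cytokine killing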
# L major viab: inhibitors of Leishmania major promastigote growth | Leishmania major promastigotes, resazurin fluorescence viability | 9% of 200,000 active | inhibition, % at 10 µM; in the data active = inhibition above about 50%;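 also: promastigotes grown with compound for 44 hours at 28 °C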
# Mdm2 MdmX PPI: disrupts the human Mdm2-MdmX interaction; inhibition, % at 8 µM; O15151+Q00987; SaOS-2 split-luciferase Mdm2/MdmX complementation, luminescence; 3% of 330,000 active; AID 485346;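 active = inhibition of at least 50% at 8 µM in the primary screen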
# T cruzi inh: blocks replication of Trypanosoma cruzi; T. cruzi beta-gal in NIH3T3, luminescence, 90 h; 1.4% of 300,000 active; AID 1885; inhibition, % (concentration not given with the values);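 active = mean inhibition across valid replicates above about 55%, limit read from the data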;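 also: signal also drops with host cell toxicity which is not excluded here; higher percent means less beta-gal luminescence so fewer parasites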
#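 assay system = mouse NIH/3T3 fibroblasts infected with β-gal-expressing T. cruzi Tulahuen C4 | input = 5,000 NIH/3T3 host cells per well | buffer or medium = DMEM plus 2% FBS | timing = 3 h host attachment, then at least 90 h co-culture | measured by = GalScreen luminescence, 60 min | evaluation = luminescence reflecting intracellular parasite burden, expressed as percent inhibition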
# CSC inhib: cancer stem cell inhibition | cancer stem cell-like cells viability, luminescence | inhibition, % at 7.5 µM | 1.1% of 300,000 active | AID 2717; in the data active = inhibition above about 75%; tested in HMLE shEcad cells
# SKKanGAS inh: blocks kanamycin growth of S. pyogenes SKKanGAS strain; BacTiter-Glo, 6 h; inhibition, % at 7.5 µM; 1.3% of 300,000 active; AID 1662;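 active = mean replicate score, as percent of positive control median, at least 50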;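 also: strain carries kanamycin resistance gene driven by streptokinase promoter and grows in 40 µg/ml kanamycin; loss of luminescence reflects streptokinase promoter inhibition or plain growth inhibition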
# A number is an active result; n = inactive; u = inconclusive; x = no result shown.
SMILES,Beta apoptosis,L major viab,Mdm2 MdmX PPI,T cruzi inh,CSC inhib,SKKanGAS inh
Cc1nn(-c2nnc(NCc3ccccc3)nn2)c(C)c1Br,n,84.3,n,n,n,n
O=C(NCCc1nc2ccc(Cl)cc2[nH]1)C1CCC(=O)N(Cc2cccc(F)c2)C1 (stereo unspecified),n,x,n,n,n,n
CC1=C(C(=O)OC(C)(C)C)C(c2cccs2)NC(=O)N1 (stereo unspecified),n,69.1,n,n,n,n
Cc1ccc(NC(=O)CCNS(=O)(=O)c2ccc3[nH]c(=O)oc3c2)cc1N(C)C,n,x,n,n,n,n
CCCn1c(N)c(N(CCOC)C(=O)c2cc3ccccc3cc2OC)c(=O)[nH]c1=O,n,x,n,x,n,x
CCCN(Cc1ccc(N(CC)CC)cc1)CC1CC1,x,75.6,n,n,x,n
CCn1cc(C(=O)NCc2ccco2)c(=O)c2cc(S(=O)(=O)N3CC(C)CC(C)C3)ccc21 (stereo unspecified),n,n,n,n,82.7,n
CC(C)(C)c1ccc(C(=O)NNc2cc(Cl)cc(Cl)c2)cc1,n,x,n,n,n,n
O=C(COc1ccccc1)N=C1SC2CS(=O)(=O)CC2N1c1cccc(F)c1 (stereo unspecified),n,x,n,n,n,n
CCc1ccc(S(=O)(=O)/N=C2\C=CC(=O)c3ccccc32)cc1,n,93,n,n,n,x
COc1ccc(-c2nn(-c3ccccc3)cc2CNC(=O)c2cccc([N+](=O)[O-])c2)cc1,n,52.4,n,66.4,n,n
CC(C)(C)c1ccc(Oc2ccc(NC(=O)c3cccs3)cn2)cc1,n,x,n,n,84,n
O=c1c2c(nc3cc(-c4ccc(Br)cc4)[nH]n13)CCCC2,n,66.6,n,n,n,n
COc1ccc2c(c1)NC(c1ccc(N(C)C)cc1)c1cccn1-2 (stereo unspecified),n,x,n,n,n,n
CCc1ccc(-c2cc(C)no2)cc1S(=O)(=O)N1CCN(c2ccccc2OC)CC1,n,x,n,n,n,n
COc1ccc(-c2cc(C3CCN(CC(O)C(F)(F)F)CC3)[nH]n2)cc1 (stereo unspecified),x,x,n,n,x,n
O=C(NCc1cccs1)c1cc(-c2ccncc2)nc2ccc(Br)cc12,n,n,n,54.8,n,n
O=C(Nc1ccccc1N1CCN(C(=O)c2ccc(Cl)cc2)CC1)c1cc2ccccc2o1,n,n,n,n,n,n
O=C1OCCN1/N=C/c1ccc([N+](=O)[O-])o1,x,93,n,n,n,n
Cc1cccc(-c2nc3c(c(SCC(=O)N4CCOCC4)n2)Cc2c(CO)cnc(C)c2O3)c1,n,x,n,n,n,n
O=C(Nc1ccc(F)cc1)NC1(C(=O)NCc2cccs2)CCCCC1,n,87,n,n,n,n
Cc1ccccc1OCC(=O)NCC(c1cccs1)N1CCOCC1 (stereo unspecified),n,x,n,n,n,n
COc1ccc(OCC#CCN2CC(C)OC(C)C2)cc1 (stereo unspecified),n,56.9,n,n,n,n
Cc1cccc(NC(=O)Cn2c(/C=C/c3ccccc3)nc3ccccc32)c1,80,n,n,n,n,n
COc1ccc(S(=O)(=O)N2CCOC23CCN(C(=O)c2ccccc2OC)CC3)cc1,n,x,n,n,n,n
O=C1CC(c2ccccc2Cl)=NN(c2ncnc3ccccc23)C1=O,n,83,n,n,n,n
Cc1ccc(Nc2nnc(SCC(=O)NC(Cc3c[nH]c4ccccc34)C(=O)O)s2)cc1 (stereo unspecified),n,n,n,n,n,n
O=C(Nc1nc2cc3c(cc2s1)OCCO3)c1ccc([N+](=O)[O-])o1,n,x,n,59,n,u
O=c1[nH][nH]c(-c2ccccc2O)c1C(C[N+](=O)[O-])c1ccc(Cl)cc1Cl (stereo unspecified),n,98,n,n,n,n
CCN(CC(O)CON=C1c2ccccc2-c2ccccc21)S(=O)(=O)c1ccc(C)cc1 (stereo unspecified),n,100,n,62,n,n
